Bioassay records as filed in PubChem BioAssay.
Most compounds without a hit are left out; they make up all but 6.4% or so of the library.
E coli WT exp – growth inhibitors of E. coli BW25113 wild type; AID 710; growth inhibition, % at 100 µM; actives 0.15% (n = 98,000); OD600 absorbance;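 active = growth inhibition above about 50% at one test dose, limit read from the data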;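 also: growth measured after 20 h incubation at 37 °C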
Jurkat viability – cytotoxic compounds reducing Jurkat cell viability. Jurkat E6.1 viability, ATP luminescence, 48 h. inhibition, % at 4 µM. actives 1.2% (n = 56,000). AID 463;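 active = inhibition above the mean inhibition of all tested compounds plus 3 SD, cut at about 28% in these data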
Fibroblast inh – blocks proliferation of human lung fibroblasts | AID 719 | actives 1.1% (n = 85,000) | viability, % at 10 µM | LL 47 human lung fibroblast viability, ATP luminescence; hits give low values;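 active = viability at or below 50% in the single dose screen; inactive = viability above 50%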;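 also: compound exposure lasted 72 h before the ATP readout; 100% = median luminescence of untreated cell-only wells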
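Assay system: human lung fibroblast line LL 47, low passage. Input: 1,150 fibroblasts seeded per well. Times: overnight cell rest, 72 h compound treatment at 37 °C. Evaluation: % viability of median cell-only signal. Technique: luminescent ATP detection, CellTiter-Glo. Control set: cell-only wells, no compound.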
H69AR growth 86K – growth inhibitors of human H69AR lung tumor cells; actives 6% (n = 85,000); viability, % at 10 µM; AID 598; H69AR lung tumor viability, ATP luminescence, 72 h; hits give low values;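 active = viability at or below 40%; inactive = viability above 40%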;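 also: multidrug resistant small cell line overexpressing MRP-1 efflux transporter; 100% = mean luminescence of untreated control wells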
tolC growth inh – blocks growth of E. coli BW25113 tolC mutant; growth inhibition, % at 10 µM (by protocol); OD615; AID 573; actives 2.2% (n = 65,000);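 active = growth inhibition at or above a cutoff equal to the mean over every tested compound plus 3 SD, cut at about 60% in these data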;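 also: growth measured after 20 h incubation at 37 °C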
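Test system: tolC-deleted E. coli BW25113; medium: LB with kanamycin 50 µg/mL; compound: single-point testing at 10 µM; incubation: 20 h compound exposure of bacteria at 37 °C; signal: OD at 615 nm; evaluation: growth inhibition in percent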
HUVEC prolif 384 – blocks proliferation of human endothelial cells. actives 1.1% (n = 86,000). AID 648. HUVEC proliferation, CellTiter-Glo luminescence, 72 h; hits give low values. viability, % at 10 µM (by protocol);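 active = viability at or below 30%; inactive = viability above 30%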;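 also: 100% = median luminescence of DMSO-only cell control wells on each plate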
* marks the source's active call; other numbers are inactive results; / = no result given.

SMILES | E coli WT exp | Jurkat viability | Fibroblast inh | H69AR growth 86K | tolC growth inh | HUVEC prolif 384
O=C(NC1CCCCCC1)C1c2ccccc2C(=O)N1CCCN1CCOCC1 (centres undefined) | -15.0 | 8.1 | 97.4 | 88.9 | -13.0 | 97.5
COc1ccc(N2CCN(C(=O)c3ccc4nc(N5CCCCC5)sc4c3)CC2)cc1 | -2.0 | -1.0 | 99.3 | 95.5 | 12.2 | 84.2
CC(C)(C)c1nn(-c2ccccc2)c2[nH]c(=O)c(CNCc3ccco3)cc12 | -14.0 | -0.8 | 100.4 | 7.8* | 11.2 | 44.4
COc1ccccc1-c1nnc2sc(-c3cc4ccccc4o3)nn12 | -3.0 | 86.7* | 48.7* | 31.2* | 9.6 | 49.1
COCCCNC(=O)c1ccc(Cn2c(=O)c3ccccc3n(Cc3ccccc3C#N)c2=O)cc1 | -14.0 | / | 72.4 | 18.3* | / | 56.0
CCn1c(SCC(=O)N2CCOCC2)nc2sc3c(c2c1=O)CCCC3 | -10.0 | / | 87.8 | 38.9* | 6.4 | 97.6
Cc1ccc(C(=O)CC2(O)C(=O)N(Cc3ccc4c(c3)OCO4)c3ccccc32)cc1 (centres undefined) | -5.0 | -2.1 | 98.8 | 43.8 | 31.0 | 96.7
CCOC(=O)c1cccc2c1-c1ccccc1/C2=N/O | 3.0 | 14.8 | 88.6 | 27.5* | 100.0* | 14.1*
CCOC(=O)NC1(NCC(C)C)Oc2ccccc2O1 | 8.0 | / | / | / | / | /
CN(C)c1nc(-c2ccccc2)nc(-c2ccc(Cl)cc2)c1C#N | -7.0 | / | 82.2 | 31.9* | / | 44.8
c1ccc(Cn2nnnc2C(c2cccs2)N2CCCCCC2)cc1 (centres undefined) | -24.0 | 0.5 | 82.1 | 21.9* | 77.4* | 89.0
Cc1cccc(-n2ncc3c(NCc4ccccc4)ncnc32)c1 | -1.0 | 82.7* | 56.8 | 24.8* | 2.2 | 57.3
COC(=O)c1c(NC(=O)c2ccco2)sc(C(=O)Nc2ccc(F)cc2)c1C | 1.0 | -4.2 | 100.3 | 3.6* | -25.6 | 34.5
C=C(C)COc1ccc(-c2nc(N)ncc2-c2ccc(OC)cc2)c(O)c1 | -29.0 | 1.0 | 93.3 | 10.1* | 85.6* | 98.6
O=C(CC1(O)C(=O)N(Cc2ccc3c(c2)OCO3)c2ccccc21)c1ccccc1 (centres undefined) | -3.0 | -5.6 | / | 13.7* | 9.6 | 84.4
CC1CCc2cc(F)ccc2N1C(=O)CSc1nnc2c3ccccc3n(C)c2n1 (centres undefined) | -9.0 | / | / | / | / | /
Cc1ccc(S(=O)(=O)Nc2cc(C(=O)NCCN3CCCC3)ccc2N2CCCCC2)cc1 | 3.0 | -0.1 | 89.5 | 77.9 | 21.3 | 27.5*
O=C(Nc1cccc(F)c1)N1CC=C(n2c(=O)[nH]c3ccccc32)CC1 | -10.0 | 3.8 | 98.5 | 85.8 | 21.8 | 95.0
O=C(CSc1n[nH]c(-c2ccco2)n1)N1c2ccccc2Sc2ccccc21 | 0.0 | 2.5 | 102.7 | 71.2 | 73.2* | 94.7
CN(CCCCCCCCC(=O)/C=N/O)Cc1ccccc1 | 9.0 | / | 95.6 | 24.2* | / | 88.5
Cc1noc(C)c1CSc1nc2sc3c(c2c(=O)n1C)CCCC3 | -5.0 | / | 86.5 | 73.4 | / | 52.0
O=C(NCc1ccco1)c1c[nH]c2ccc(S(=O)(=O)N3CCOCC3)cc2c1=O | -3.0 | / | 99.6 | 101.3 | -7.4 | 95.7
CCCc1nnc(NC(=O)c2c(O)c3cccc4c3n(c2=O)CC4)s1 | / | -4.6 | 111.1 | 18.4* | 17.7 | 109.4
O=S(=O)(Nc1ccc(-c2nc3cccnc3s2)cc1)c1cccs1 | -4.0 | 0.9 | 87.2 | 87.7 | 17.6 | 93.0
CC(C)(C)c1nc(SCC(=O)Nc2ccc(N3CCOCC3)cc2)c2ccccc2n1 | -1.0 | / | 91.3 | 44.9 | / | 77.3
SMILES | E coli WT exp | Jurkat viability | Fibroblast inh | H69AR growth 86K | tolC growth inh | HUVEC prolif 384
Cc1ccc(S(=O)(=O)Nc2ccc3c(c2)nc(CN2CCCC2)n3C)cc1 | 6.0 | / | 91.9 | 81.5 | / | 92.0
CCOc1ccc(C(=O)OCCN(C)C)cc1 | 12.0 | / | 97.9 | 116.1 | / | 97.6
CCOC(=O)C(NC(=O)CC)(Nc1ccccc1OC)C(F)(F)F (centres undefined) | 5.0 | -3.5 | 91.2 | / | -5.0 | 94.3
Cc1ccc(-c2ccc(CCC(=O)O)n2-c2cccc(O)c2)cc1 | 1.0 | / | 102.5 | 98.8 | / | 100.3
CCOc1ccccc1NC(=O)Cn1nnc(C(=O)NCc2ccco2)c1N | -1.0 | 97.5* | 55.1 | 26.1* | -1.4 | 51.0
OC1CCN(c2c3c(nc4cc(-c5ccc(F)cc5)nn24)CCC3)CC1 | -3.0 | / | 95.9 | 60.2 | / | 86.2
CCCN(CCC)C(=O)C1CCN(c2cc(C)nc3c(-c4ccc(OC)c(OC)c4)c(C)nn23)CC1 | 2.0 | 5.0 | 94.9 | 34.2* | 1.8 | 94.3
CO/N=C(/CS(=O)(=O)c1ccc(C)cc1)c1ccc(OC)cc1 | 8.0 | / | 99.0 | 35.7* | / | 93.5
COc1nc(-c2ccccc2)ccc1-c1noc(C)n1 | 5.0 | 1.6 | 100.3 | 89.2 | 0.3 | 97.8
Cc1cc(C)c(NC(=O)c2ccc(S(=O)(=O)N(C)C)cc2)c(C)n1 | 9.0 | -4.4 | 96.9 | 95.6 | -8.8 | 97.4
CC(C)C[C@H](N)c1nnc(S(=O)(=O)Cc2ccc(F)cc2)o1 | 0.0 | 10.0 | 67.5 | 5.9* | -10.2 | 100.1
c1ccc(-c2nnc(-c3ccccn3)nn2)nc1 | / | / | 100.3 | 44.3 | -10.6 | 80.5
Cc1ccc(S(=O)(=O)Nc2cc(C(=O)NCCN(C)C)ccc2N2CCCCC2)cc1 | -4.0 | -4.4 | 68.1 | 75.4 | 11.1 | 66.6
CCc1nnc(NC(=O)c2ccc(S(=O)(=O)N(CC)CC)cc2)s1 | -14.0 | 0.8 | 99.7 | 99.6 | 4.2 | 92.8
CCOCc1cn(CC(=O)c2ccc(Cl)cc2)c(C)nc1=N | 4.0 | / | 102.0 | 89.2 | / | 96.3
C=CCn1c(SCC(=O)Nc2ccccc2C)nc2sc(C)c(C)c2c1=O | / | / | 92.7 | 30.8* | / | 82.8
Cc1ccc(C(C(=O)NCc2ccccc2)N(C(=O)c2csnn2)c2cccc3ccccc23)o1 (centres undefined) | -9.0 | / | 95.0 | 62.1 | / | 95.4
CC1=C(C(=O)Nc2ccccc2)C(c2ccc(N(C)C)cc2)NC(=O)N1 (centres undefined) | -5.0 | -3.9 | 103.0 | 92.1 | -15.3 | 97.3
CCOc1cc(CNCCO)cc(Br)c1OCc1ccccc1Cl | 48.0 | / | / | / | / | /
CCOC(=O)Cc1cc(=O)n2[nH]c(-c3ccc(Cl)cc3)cc2n1 | -6.0 | / | 90.2 | 95.4 | / | 72.7
O=c1c2ccccc2sn1-c1cc(S(=O)(=O)N2CCOCC2)ccc1N1CCOCC1 | 7.0 | 0.8 | / | / | -4.3 | /
CCc1nnc(NC(=O)c2ccc(S(=O)(=O)N(CC)Cc3ccccc3)cc2)o1 | 2.0 | 97.7* | 69.0 | 20.9* | 100.0* | 69.5
C=CCn1c(SCC(=O)Nc2ccc(C(=O)OCC)cc2)nnc1-c1sc(N)nc1C | -1.0 | 0.5 | 101.3 | 39.5* | 6.2 | 98.8
CC(=O)Oc1cccc(N2C(=O)c3ccc(C(=O)O)cc3C2=O)c1 | -2.0 | 1.2 | 93.0 | 2.0* | -6.3 | 97.2
C=CCc1cc(/C=C2/NC(=S)NC2=O)cc(OC)c1O | 7.0 | / | / | / | / | /
O=C(/C=C/c1ccc(Cl)c(Cl)c1)n1cccn1 | 0.0 | / | 86.4 | 10.1* | / | 79.0
c1ccc(-c2nc(Sc3ncnc4c3cnn4-c3ccccc3)n[nH]2)cc1 | 0.0 | -4.9 | 104.1 | 27.1* | 11.7 | 92.5
